The record followed here is ChEMBL document CHEMBL2375292, “Biaryl tetrazolyl ureas as inhibitors of endocannabinoid metabolism: modulation at the N-portion and distal phenyl ring” (Eur J Med Chem, 2013).

Experiment [1] has as its target T1, Transient receptor potential cation channel subfamily V member 1 (Homo sapiens, UniProt Q8NER1). The experiment in a line: Agonist activity at human TRPV1 receptor expressed in HEK293 cells assessed as increase in intracellular Ca2+ concentration by spectrofluorimetric analysis. It counts as cell-based. Put shortly: (§1)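 HEK293 cells stably transfected with human TRPV1 or rat TRPA1 cDNA (pcDNA3, G-418 selection) were loaded 1 h at room temperature with Fluo-4-AM, washed and suspended in Tyrode's buffer pH 7.4. [Ca²⁺]i was read by stirred-cuvette spectrofluorimetry before and after adding test compound at various concentrations. Signal from untransfected cells was subtracted. Efficacy was taken as percent of ionomycin (4 µM) for TRPV1 and percent of allyl isothiocyanate (100 µM) for TRPA1; EC50 was also derived.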

In experiment [2] the target is T1, Transient receptor potential cation channel subfamily V member 1. The experiment in a line: Antagonist activity at human TRPV1 receptor expressed in HEK293 cells assessed as inhibition of capsaicin-induced intracellular Ca2+ elevation incubated for 5 mins prior to capsaicin-stimulation by spectrofluorimetric analysis. In kind it is cell-based. Put shortly:
(§2)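 Fluo-4-loaded HEK293 cells stably expressing human TRPV1 or rat TRPA1, in Tyrode's buffer pH 7.4, received test compound in the cuvette 5 min before agonist: capsaicin 0.1 µM for TRPV1, AITC 100 µM for TRPA1. The [Ca²⁺]i rise with agonist alone was set to 100%. IC50 came from a variable-slope sigmoidal fit. Untransfected-cell signal was subtracted.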

The target of experiment [3] is Transient receptor potential cation channel subfamily A member 1 (Rattus norvegicus) (UniProt Q6RI86). As to the kind of experiment: Agonist activity at rat TRPA1 receptor expressed in HEK293 cells assessed as increase in intracellular Ca2+ concentration by spectrofluorimetric analysis relative to allyl isothiocyanate. It counts as cell-based. In a few lines:
as §1

Experiment [4] addresses TRPA1 (Rattus norvegicus). The experiment in a line: Agonist activity at GDH-tagged rat TRPA1 receptor expressed in HEK293F cells assessed as increase in intracellular Ca2+ concentration by Fluo-4 spectrofluorimetric assay.
Experiment [5] concerns the target T1, Transient receptor potential cation channel subfamily V member 1. As to the kind of experiment: Agonist activity at human TRPV1 receptor expressed in HEK293 cells assessed as increase in intracellular Ca2+ concentration by spectrofluorimetric analysis relative to ionomycin. In kind it is cell-based. In a few lines: as §1
In experiment [6] the target is T2, Fatty-acid amide hydrolase 1 (Rattus norvegicus, UniProt P97612).
T2 sequence (P97612 whole entry): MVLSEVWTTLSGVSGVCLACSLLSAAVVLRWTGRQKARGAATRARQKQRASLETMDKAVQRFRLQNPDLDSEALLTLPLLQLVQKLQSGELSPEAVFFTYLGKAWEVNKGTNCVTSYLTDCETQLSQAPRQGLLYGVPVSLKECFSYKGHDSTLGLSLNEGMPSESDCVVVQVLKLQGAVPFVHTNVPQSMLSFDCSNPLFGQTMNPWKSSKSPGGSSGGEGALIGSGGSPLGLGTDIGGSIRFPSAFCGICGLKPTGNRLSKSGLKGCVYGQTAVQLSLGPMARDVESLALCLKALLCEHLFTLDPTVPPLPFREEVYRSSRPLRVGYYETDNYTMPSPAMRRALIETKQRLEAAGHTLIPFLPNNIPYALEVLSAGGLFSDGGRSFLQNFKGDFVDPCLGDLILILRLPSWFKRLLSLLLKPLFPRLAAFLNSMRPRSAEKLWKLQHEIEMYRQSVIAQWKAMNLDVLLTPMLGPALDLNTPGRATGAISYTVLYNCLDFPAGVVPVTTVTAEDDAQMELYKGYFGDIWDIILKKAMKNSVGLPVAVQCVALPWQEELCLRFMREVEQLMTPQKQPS
As to the kind of experiment: Inhibition of FAAH in rat brain membranes assessed as [14C]AEA hydrolysis to [14C]Ethanolamine after 30 mins by scintillation counting analysis. In kind it is cell membranes. In a few lines: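 Rat brain membranes were incubated with [¹⁴C]AEA in 50 mM Tris-HCl pH 9 for 30 min at 37 °C. Released [¹⁴C]ethanolamine in the aqueous phase was counted by scintillation after CHCl₃/CH₃OH 2/1 extraction. IC50 was the concentration giving 50% inhibition.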

The target in experiment [7] is T3, Transient receptor potential cation channel subfamily A member 1 (Rattus norvegicus, UniProt Q6RI86). As to the kind of experiment: Agonist activity at rat TRPA1 receptor expressed in HEK293 cells assessed as increase in intracellular Ca2+ concentration by spectrofluorimetric analysis. It counts as cell-based. In a few lines: as §1
T3 sequence (Q6RI86 whole entry): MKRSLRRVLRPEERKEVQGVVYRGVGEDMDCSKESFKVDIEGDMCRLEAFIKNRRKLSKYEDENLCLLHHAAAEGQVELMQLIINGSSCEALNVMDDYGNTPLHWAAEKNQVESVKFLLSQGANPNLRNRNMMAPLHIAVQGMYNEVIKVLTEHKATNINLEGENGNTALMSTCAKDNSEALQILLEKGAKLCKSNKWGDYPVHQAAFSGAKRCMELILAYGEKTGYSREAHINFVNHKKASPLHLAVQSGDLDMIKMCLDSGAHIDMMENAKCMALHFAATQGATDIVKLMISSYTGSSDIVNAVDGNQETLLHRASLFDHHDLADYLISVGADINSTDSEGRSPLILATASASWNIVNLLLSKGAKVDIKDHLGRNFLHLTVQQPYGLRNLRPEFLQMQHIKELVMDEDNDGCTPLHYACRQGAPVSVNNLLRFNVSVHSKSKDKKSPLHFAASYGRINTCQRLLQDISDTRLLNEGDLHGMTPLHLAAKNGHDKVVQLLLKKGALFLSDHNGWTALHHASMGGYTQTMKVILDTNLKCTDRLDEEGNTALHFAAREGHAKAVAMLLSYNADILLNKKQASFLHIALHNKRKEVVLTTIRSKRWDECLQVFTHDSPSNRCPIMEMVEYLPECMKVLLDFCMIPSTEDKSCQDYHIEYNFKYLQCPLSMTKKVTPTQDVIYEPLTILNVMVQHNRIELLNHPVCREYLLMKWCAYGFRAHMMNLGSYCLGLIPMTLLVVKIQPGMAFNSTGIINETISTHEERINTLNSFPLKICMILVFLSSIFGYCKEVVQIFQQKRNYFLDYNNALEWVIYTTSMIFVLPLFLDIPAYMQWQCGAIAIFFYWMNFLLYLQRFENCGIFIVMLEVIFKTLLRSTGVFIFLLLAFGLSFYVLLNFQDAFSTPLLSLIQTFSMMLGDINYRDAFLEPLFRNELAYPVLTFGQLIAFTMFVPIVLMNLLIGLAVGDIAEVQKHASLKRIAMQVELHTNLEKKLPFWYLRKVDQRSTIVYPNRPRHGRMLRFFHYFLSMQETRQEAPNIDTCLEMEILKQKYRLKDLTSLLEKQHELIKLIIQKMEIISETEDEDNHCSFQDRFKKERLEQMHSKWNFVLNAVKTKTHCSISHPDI
Experiment [8] has as its target T3, Transient receptor potential cation channel subfamily A member 1. The experiment in a line: Antagonist activity at rat TRPA1 receptor expressed in HEK293 cells assessed as inhibition of allyl isothiocyanate-induced intracellular Ca2+ elevation incubated for 5 mins prior to allyl isothiocyanate-stimulation by spectrofluorimetric analysis. It counts as cell-based. In a few lines: as §2

T1 sequence (Q8NER1 whole entry): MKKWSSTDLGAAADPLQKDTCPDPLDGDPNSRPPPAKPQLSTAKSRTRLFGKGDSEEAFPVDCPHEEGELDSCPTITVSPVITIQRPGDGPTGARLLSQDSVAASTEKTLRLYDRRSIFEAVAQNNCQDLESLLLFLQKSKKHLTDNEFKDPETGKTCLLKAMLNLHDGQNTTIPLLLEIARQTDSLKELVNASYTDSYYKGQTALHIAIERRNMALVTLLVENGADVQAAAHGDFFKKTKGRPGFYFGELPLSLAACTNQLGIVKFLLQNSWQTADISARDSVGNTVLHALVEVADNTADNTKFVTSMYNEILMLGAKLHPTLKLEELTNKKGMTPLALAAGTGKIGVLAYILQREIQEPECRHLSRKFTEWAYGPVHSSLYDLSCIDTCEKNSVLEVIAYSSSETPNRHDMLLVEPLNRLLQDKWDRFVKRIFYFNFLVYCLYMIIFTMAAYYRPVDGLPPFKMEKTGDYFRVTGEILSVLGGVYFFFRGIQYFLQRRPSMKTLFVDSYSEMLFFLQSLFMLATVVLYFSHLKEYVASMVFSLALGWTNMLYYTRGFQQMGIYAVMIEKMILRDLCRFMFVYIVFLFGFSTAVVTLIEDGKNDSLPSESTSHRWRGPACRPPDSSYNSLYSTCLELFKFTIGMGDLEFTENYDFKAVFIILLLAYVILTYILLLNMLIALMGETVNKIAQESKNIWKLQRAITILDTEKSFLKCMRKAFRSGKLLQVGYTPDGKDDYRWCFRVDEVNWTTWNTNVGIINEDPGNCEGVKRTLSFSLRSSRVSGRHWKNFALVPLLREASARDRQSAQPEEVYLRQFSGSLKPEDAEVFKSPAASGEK
Chain of Transient receptor potential cation channel subfamily A member 1 (Rattus norvegicus) (Q6RI86 whole entry): as the sequence (Q6RI86 whole entry) above

Regarding `CN(C(=O)n1nnc(Cc2ccc(-c3ccccc3)cc2)n1)C1CCCCC1`, the EC50 in experiment [1] was found to be 0.25 µM; in experiment [4], 0.15 µM; in experiment [7], 0.15 µM. Also, the IC50 came to 9.2 µM in experiment [2], 0.0963 µM in experiment [6] and 15.4 µM in experiment [8]. Moreover, the Efficacy in experiment [3] was 45.2%; in experiment [5], 33.6%.
